Test results reported in ChEMBL document CHEMBL1124846, “Synthesis, antiproliferative, and antiviral activity of certain 4-substituted and 4,5-disubstituted 7-[(1,3-dihydroxy-2-propoxy)methyl]pyrrolo[2,3-d]pyrimidines” (J Med Chem, 1990).

Key:
[1] = Compound was evaluated for cytotoxic activity against BSC cells; format: cell-based; settings: Cercopithecidae
Method in brief: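 Visual cytotoxicity in uninfected areas of plaque-reduction cultures. HFF cells grown in MEM(E) + 10% FBS for HCMV (Towne) assays; BSC-1 cells for HSV-1 (S-148) assays. Drug in overlay medium. Cytopathology scored 0 to 4+ at 35- and 60-fold magnification on the staining day.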

Human alphaherpesvirus 1 [2] = test: Inhibition of herpes simplex virus (HSV-1) in plaque reduction assay; format: functional, organism-based
Method in brief: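 HSV-1 S-148 strain plaque reduction in BSC-1 monkey kidney monolayers, with about 100 PFU inoculum and compound dissolved in the overlay medium. IC50 came from linear regression of percent inhibition against log concentration, with a positive control in each set.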

Human alphaherpesvirus 1 [3] = test: Inhibition of herpes simplex virus (HSV-1) in yield reduction assay; format: functional, organism-based
Human betaherpesvirus 5 = test: Inhibition of human cytomegalovirus (HCMV) in plaque reduction assay; format: functional, organism-based
Method in brief: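 HCMV Towne strain (plaque-purified P0) plaque reduction in HFF monolayers in MEM(E) with 10% FBS. Inoculum held about 50 PFU, with compound dissolved in the overlay medium. IC50 came from linear regression of percent inhibition against log concentration, with ganciclovir or acyclovir positive controls in every set; two to five experiments.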

Neoplastic cell line [4] = test: Compound was evaluated for cytotoxic activity against KB cells; format: cell-based; settings: Homo sapiens
Method in brief: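 KB cells grown in MEM(H) + 5% FBS. Compound effects measured on radiolabelled precursor incorporation into DNA, RNA and protein. IC50s from linear regression of percent inhibition vs log concentration. The three IC50s were averaged, with 2–5 experiments averaged. Runs rejected if the acyclovir/ganciclovir control deviated >1.5 SD from its mean.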

Mus musculus [5] = test: Compound was evaluated for percent mortality of mice inoculated with murine cytomegalovirus at a concentration of 5.6 mg/kg at 48 h; format: ADME, organism-based; set-up: dose 5.6 mg/kg; settings: in vivo
Method in brief: (§1)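 Three-week-old female Swiss Webster mice infected ip with 2×10^5 PFU MCMV Smith strain; groups of 15 given drug ip twice daily for 5 days, starting 6, 24 or 48 h after inoculation. Toxicity controls received drug without virus. Mortality followed daily for 21 days; final mortality compared with placebo by Fisher Exact Test.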

Mus musculus [6] = test: Compound was evaluated for percent mortality of mice inoculated with murine cytomegalovirus at a concentration of 5.6 mg/kg at 6 h; format: ADME, organism-based; set-up: dose 5.6 mg/kg; settings: in vivo; method in brief: as §1
Mus musculus [7] = test: Compound was evaluated for percent mortality of mice inoculated with murine cytomegalovirus at a concentration of 0.6 mg/kg at 24 h; format: organism-based; set-up: dose 0.6 mg/kg; settings: in vivo
Method in brief: (§2)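 Three-week-old female Swiss Webster mice inoculated ip with 2×10^5 PFU MCMV Smith strain. Groups of 15 dosed ip twice daily for 5 days, starting 6, 24 or 48 h post-inoculation. Held 21 days with daily mortality checks. Final mortality and mean day of death (dying animals) computed. Mortality versus placebo by Fisher Exact Test, MDD by Mann–Whitney U-rank test.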

Mus musculus [8] = test: Compound was evaluated for percent mortality of mice inoculated with murine cytomegalovirus at a concentration of 0.6 mg/kg at 48 h; format: organism-based; set-up: dose 0.6 mg/kg; settings: in vivo; method in brief: as §2
Mus musculus [9] = test: Compound was evaluated for percent mortality of mice inoculated with murine cytomegalovirus at a concentration of 0.6 mg/kg at 6 h; format: organism-based; set-up: dose 0.6 mg/kg; settings: in vivo; method in brief: as §2
Mus musculus [10] = test: Compound was evaluated for percent mortality of mice inoculated with murine cytomegalovirus at a concentration of 1.9 mg/kg at 24 h; format: organism-based; set-up: dose 1.9 mg/kg; settings: in vivo; method in brief: as §2
Mus musculus [11] = test: Compound was evaluated for percent mortality of mice inoculated with murine cytomegalovirus at a concentration of 1.9 mg/kg at 48 h; format: organism-based; set-up: dose 1.9 mg/kg; settings: in vivo; method in brief: as §2
Mus musculus [12] = test: Compound was evaluated for percent mortality of mice inoculated with murine cytomegalovirus at a concentration of 1.9 mg/kg at 6 h; format: organism-based; set-up: dose 1.9 mg/kg; settings: in vivo; method in brief: as §2
Mus musculus [13] = test: Compound was evaluated for percent mortality of mice inoculated with murine cytomegalovirus at a concentration of 16.7 mg/kg at 24 h; format: organism-based; set-up: dose 16.7 mg/kg; settings: in vivo; method in brief: as §2
Mus musculus [14] = test: Compound was evaluated for percent mortality of mice inoculated with murine cytomegalovirus at a concentration of 16.7 mg/kg at 48 h; format: organism-based; set-up: dose 16.7 mg/kg; settings: in vivo; method in brief: as §2
Mus musculus [15] = test: Compound was evaluated for percent mortality of mice inoculated with murine cytomegalovirus at a concentration of 16.7 mg/kg at 6 h; format: organism-based; set-up: dose 16.7 mg/kg; settings: in vivo; method in brief: as §2
Mus musculus [16] = test: Compound was evaluated for percent mortality of mice inoculated with murine cytomegalovirus at a concentration of 5.6 mg/kg at 24 h; format: ADME, organism-based; set-up: dose 5.6 mg/kg; settings: in vivo; method in brief: as §1
Mus musculus [17] = test: Compound was evaluated for 15 mice treated ip twice daily for 5 days at a dose of 0.6 mg/kg at 24 h followed (MCMV) virus inoculation; format: functional; settings: route intraperitoneal; method in brief: as §2
Mus musculus [18] = test: Compound was evaluated for 15 mice treated ip twice daily for 5 days at a dose of 0.6 mg/kg at 48 h followed (MCMV) virus inoculation; format: functional; settings: route intraperitoneal; method in brief: as §2
Mus musculus [19] = test: Compound was evaluated for 15 mice treated ip twice daily for 5 days at a dose of 0.6 mg/kg at 6 hr followed (MCMV) virus inoculation; format: functional; settings: route intraperitoneal; method in brief: as §2
Mus musculus [20] = test: Compound was evaluated for 15 mice treated ip twice daily for 5 days at a dose of 1.9 mg/kg at 24 hr followed (MCMV) virus inoculation; format: functional; settings: route intraperitoneal; method in brief: as §2
Mus musculus [21] = test: Compound was evaluated for 15 mice treated ip twice daily for 5 days at a dose of 1.9 mg/kg at 48 hr followed (MCMV) virus inoculation; format: functional; settings: route intraperitoneal; method in brief: as §2
Mus musculus [22] = test: Compound was evaluated for 15 mice treated ip twice daily for 5 days at a dose of 1.9 mg/kg at 6 hr followed (MCMV) virus inoculation; format: functional; settings: route intraperitoneal; method in brief: as §2
Mus musculus [23] = test: Compound was evaluated for 15 mice treated ip twice daily for 5 days at a dose of 16.7 mg/kg at 24 hr followed (MCMV) virus inoculation; format: functional; settings: route intraperitoneal; method in brief: as §2
Mus musculus [24] = test: Compound was evaluated for 15 mice treated ip twice daily for 5 days at a dose of 16.7 mg/kg at 48 hr followed (MCMV) virus inoculation; format: functional; settings: route intraperitoneal; method in brief: as §2
Mus musculus [25] = test: Compound was evaluated for 15 mice treated ip twice daily for 5 days at a dose of 16.7 mg/kg at 6 hr followed (MCMV) virus inoculation; format: functional; settings: route intraperitoneal; method in brief: as §2
Mus musculus [26] = test: Compound was evaluated for 15 mice treated ip twice daily for 5 days at a dose of 5.6 mg/kg at 24 hr followed (MCMV) virus inoculation; format: functional; settings: route intraperitoneal; method in brief: as §2
Mus musculus [27] = test: Compound was evaluated for 15 mice treated ip twice daily for 5 days at a dose of 5.6 mg/kg at 48 hr followed (MCMV) virus inoculation; format: functional; settings: route intraperitoneal; method in brief: as §2
Mus musculus [28] = test: Compound was evaluated for 15 mice treated ip twice daily for 5 days at a dose of 5.6 mg/kg at 6 hr followed (MCMV) virus inoculation; format: functional; settings: route intraperitoneal; method in brief: as §2
Mus musculus [29] = test: Compound was evaluated for mean day of death at 0.6 mg/kg at 48 h; format: functional; method in brief: as §2
Mus musculus [30] = test: Compound was evaluated for mean day of death at 0.6 mg/kg at 6 h; format: functional; method in brief: as §2
Mus musculus [31] = test: Compound was evaluated for mean day of death at 1.9 mg/kg at 24 h; format: functional; method in brief: as §2
Mus musculus [32] = test: Compound was evaluated for mean day of death at 1.9 mg/kg at 48 h; format: functional; method in brief: as §2
Mus musculus [33] = test: Compound was evaluated for mean day of death at 1.9 mg/kg at 6 h; format: functional; method in brief: as §2
Mus musculus [34] = test: Compound was evaluated for mean day of death at 16.7 mg/kg at 24 h; format: functional; method in brief: as §2
Mus musculus [35] = test: Compound was evaluated for mean day of death at 16.7 mg/kg at 48 h; format: functional; method in brief: as §2
Mus musculus [36] = test: Compound was evaluated for mean day of death at 16.7 mg/kg at 6 h; format: functional; method in brief: as §2
Mus musculus [37] = test: Compound was evaluated for mean day of death at 5.6 mg/kg at 24 h; format: functional; method in brief: as §2
Mus musculus [38] = test: Compound was evaluated for mean day of death at 5.6 mg/kg at 48 h; format: functional; method in brief: as §2
Mus musculus [39] = test: Compound was evaluated for mean day of death at 5.6 mg/kg at 6 h; format: functional; method in brief: as §2
Mus musculus [40] = test: Compound was evaluated for mean day of death at 0.6 mg/kg at 24 h; format: functional; method in brief: as §2
[41] = Cytotoxic activity against BSC cells; format: cell-based; settings: Cercopithecidae
Method in brief: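 Cytotoxicity was scored visually in uninfected HFF or BSC-1 monolayers within the plaque-reduction assays. Drug-induced cytopathology was read at 35- and 60-fold magnification on a 0 to 4+ scale on the day plaques were stained and counted.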

Neoplastic cell line [42] = test: Cytotoxic activity against KB cells.; format: cell-based; settings: Homo sapiens
Method in brief: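 KB cells (human oral epidermoid carcinoma) grown in MEM(H) with 5% FBS. Compound effect on incorporation of radiolabelled precursors into DNA, RNA and protein was measured. IC50s came from linear regression of percent inhibition against log concentration, and the three IC50s were averaged.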

SMILES: Nc1nc2c(ncn2COC(CO)CO)c(=O)[nH]1 [GANCICLOVIR]
- IC50 [1]: > 100 µM
- IC50 (Human alphaherpesvirus 1 [2]): 4.5 µM
- IC90 (Human alphaherpesvirus 1 [3]): 1.2 µM
- IC50 (Human betaherpesvirus 5): 8.7 µM
- IC50 (Neoplastic cell line [4]): > 100 µM
- Mortality (Mus musculus [5]): 67%
- Mortality (Mus musculus [6]): 33%
- Mortality (Mus musculus [7]): 80%
- Mortality (Mus musculus [8]): 93%
- Mortality (Mus musculus [9]): 93%
- Mortality (Mus musculus [10]): 80%
- Mortality (Mus musculus [11]): 73%
- Mortality (Mus musculus [12]): 33%
- Mortality (Mus musculus [13]): 47%
- Mortality (Mus musculus [14]): 53%
- Mortality (Mus musculus [15]): 27%
- Mortality (Mus musculus [16]): 47%
- Activity (Mus musculus [17]): 12
- Activity (Mus musculus [18]): 14
- Activity (Mus musculus [19]): 14
- Activity (Mus musculus [20]): 12
- Activity (Mus musculus [21]): 11
- Activity (Mus musculus [22]): 5
- Activity (Mus musculus [23]): 7
- Activity (Mus musculus [24]): 8
- Activity (Mus musculus [25]): 4
- Activity (Mus musculus [26]): 7
- Activity (Mus musculus [27]): 10
- Activity (Mus musculus [28]): 5
- MDD (Mus musculus [29]): 5.3
- MDD (Mus musculus [30]): 4.6
- MDD (Mus musculus [31]): 4.9
- MDD (Mus musculus [32]): 4.9
- MDD (Mus musculus [33]): 5.4
- MDD (Mus musculus [34]): 5.3
- MDD (Mus musculus [35]): 5.5
- MDD (Mus musculus [36]): 3.8
- MDD (Mus musculus [37]): 5.3
- MDD (Mus musculus [38]): 5.5
- MDD (Mus musculus [39]): 4.2
- MDD (Mus musculus [40]): 5.4

SMILES: Nc1nc2c(ncn2COCCO)c(=O)[nH]1 [ACYCLOVIR]
- IC50 [41]: > 100 µM
- IC50 (Human alphaherpesvirus 1 [2]): 4 µM
- IC90 (Human alphaherpesvirus 1 [3]): 7 µM
- IC50 (Human betaherpesvirus 5): 63 µM
- IC50 (Neoplastic cell line [42]): > 100 µM
